Measured values reported in ChEMBL document CHEMBL2029242 (J Med Chem, 2012).
Activity calls are given as the source filed them. The rule behind the calls is not given here.

How the values were obtained:
[1] = Volume of distribution in Sprague-Dawley rat at 1 mg/kg, iv and 10 mg/kg, po; assay type: ADME, organism-based; details: in vivo
Outline: (§1)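 Male Sprague-Dawley rats (250–350 g, jugular-catheterized) received a single dose either iv at 1 mg/kg in 3:1 PEG400/water (n = 2) or po at 10 mg/kg in Pharmatek #6 (n = 3). Plasma was sampled at 5 min (iv only), 15 and 30 min, and 1, 2, 4, 6 and 24 h. Samples were analyzed by LC-MS/MS after acetonitrile precipitation. Parameters came from noncompartmental linear-trapezoidal analysis of individual animals.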

[2] = Tmax in Sprague-Dawley rat at 10 mg/kg, po; assay type: ADME, organism-based; set-up: dose 10 mg/kg, route oral; details: in vivo; outline: as §1
[3] = Oral bioavailability in Sprague-Dawley rat at 10 mg/kg; assay type: ADME, organism-based; details: in vivo; outline: as §1
[4] = test system: Mus musculus; experiment: Toxicity in athymic nude mouse xenografted with human COLO205 cells at 100 mg/kg, po bid for 14 days; assay type: organism-based, COLO 205; set-up: dose 100 mg/kg, route oral; details: in vivo, 336 h
Outline: (§2)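 Athymic nude mice (20–25 g) were inoculated subcutaneously in the flank with 1×10^6 Colo-205 cells. At 150–200 mm3 they were randomized (n = 10/group) to oral vehicle (22% HPβCD) or 10, 30 or 100 mg/kg BID for 14 days. Calipers were used three times weekly. Body weight and behavior were monitored, with 7–10 days of follow-up after dosing. Partial regression meant volume falling in ≥3 successive measurements, ending below baseline but still palpable.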

[5] = target: Serine/threonine-protein kinase B-raf (Homo sapiens, UniProt P15056, V600E)
Serine/threonine-protein kinase B-raf, sequence (P15056 2-766 V600E limits assumed): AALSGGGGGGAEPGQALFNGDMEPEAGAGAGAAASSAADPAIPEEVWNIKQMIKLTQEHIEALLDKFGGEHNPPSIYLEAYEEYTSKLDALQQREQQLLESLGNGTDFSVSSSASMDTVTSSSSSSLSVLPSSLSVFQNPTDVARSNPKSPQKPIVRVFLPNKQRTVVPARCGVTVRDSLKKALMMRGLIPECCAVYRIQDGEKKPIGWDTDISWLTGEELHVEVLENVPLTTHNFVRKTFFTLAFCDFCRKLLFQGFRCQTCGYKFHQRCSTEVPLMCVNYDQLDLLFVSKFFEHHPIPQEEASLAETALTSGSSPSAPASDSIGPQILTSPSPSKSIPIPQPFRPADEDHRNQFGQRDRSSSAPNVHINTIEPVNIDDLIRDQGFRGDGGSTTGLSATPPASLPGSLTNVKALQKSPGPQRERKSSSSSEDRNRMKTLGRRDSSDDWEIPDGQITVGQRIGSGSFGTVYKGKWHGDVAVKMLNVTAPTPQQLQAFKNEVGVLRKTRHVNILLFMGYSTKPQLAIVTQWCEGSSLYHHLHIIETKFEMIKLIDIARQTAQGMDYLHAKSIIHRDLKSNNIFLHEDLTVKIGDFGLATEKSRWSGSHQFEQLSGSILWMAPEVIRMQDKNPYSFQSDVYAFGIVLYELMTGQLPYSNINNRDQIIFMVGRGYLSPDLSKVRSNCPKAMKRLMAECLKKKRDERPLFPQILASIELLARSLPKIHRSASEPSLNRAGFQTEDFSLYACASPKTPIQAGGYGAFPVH

[6] = test system: PC-3; experiment: Cytotoxicity against human PC3 cells expressing wild type BRAF after 72 hrs by cell titer blue assay; assay type: functional, cell-based; details: PC-3, 72 h
Outline: (§3)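 Cells were grown in ATCC-recommended media and kept overnight in 0.5% serum. They were then exposed to compound for 72 h, and Cell Titer Blue was added for 3 h. EC50 came from fluorometric concentration−response curves, run in duplicate and repeated at least once.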

[7] = test system: Mus musculus; experiment: Toxicity in athymic nude mouse xenografted with human COLO205 cells at 10 mg/kg, po bid for 14 days; assay type: organism-based, COLO 205; set-up: dose 10 mg/kg, route oral; details: in vivo, 336 h; outline: as §2
[8] = test system: Mus musculus; experiment: Inhibition of BRAF V600E mutant-mediated MEK phosphorylation in human COLO205 cells xenografted in athymic nude mouse at 30 mg/kg, po after 2 hrs; assay type: functional; details: COLO 205, 2 h
Outline: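 Mice bearing Colo-205 xenografts got one oral dose in 22% HPβCD; vehicle controls were run. Tumors were collected at time points over 24 h and lysed. pMEK and total MEK in the lysates were measured by immunoblotting and ELISA, and pMEK was normalized to total MEK.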

[9] = Clearance in Sprague-Dawley rat at 1 mg/kg, iv and 10 mg/kg, po; assay type: ADME, organism-based; details: in vivo
Outline: (§4)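 Single-dose PK. Rats: male Sprague−Dawley, jugular-catheterized, 1 mg/kg iv in 3:1 PEG400/water (n = 2) and 10 mg/kg po in Pharmatek #6 (n = 3). Female athymic nude mice: 100 mg/kg po in Pharmatek #6 (n = 3). Beagle dogs and male cynomolgus monkeys (n = 3): crossover, 1 mg/kg iv and 10 mg/kg po in 22% HPβCD, overnight fast. Plasma LC-MS/MS to 24 h; noncompartmental parameters, mean ± SD.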

[10] = test system: Mus musculus; experiment: Toxicity in athymic nude mouse xenografted with human COLO205 cells at 30 mg/kg, po bid for 14 days measured upto 1 week post dosing; assay type: organism-based, COLO 205; set-up: dose 30 mg/kg, route oral; details: in vivo; outline: as §2
[11] = Half life in Cynomolgus monkey at 1 mg/kg, iv and 10 mg/kg, po; assay type: ADME, organism-based, Macaca fascicularis; details: in vivo; outline: as §4
[12] = Intrinsic clearance in Cynomolgus monkey liver microsomes; assay type: ADME, Macaca fascicularis, Microsome
Outline: (§5)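 Pooled liver microsomes (0.5 mg/mL) in 0.1 M phosphate pH 7.4 with 6.5 mM MgCl2 and compound at 1 μM (0.2% DMSO). NADPH (1 mM) started the reaction at 37 °C, with minus-NADPH and testosterone controls. Aliquots taken at 0, 5, 15, 30 and 60 min were quenched in acetonitrile; duplicates.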

[13] = target: RAF proto-oncogene serine/threonine-protein kinase (Homo sapiens, UniProt P04049); experiment: Inhibition of CRAF in human HEK293 cells after 1 hr by competition binding assay; assay type: cell-based
RAF proto-oncogene serine/threonine-protein kinase, sequence (P04049 whole entry): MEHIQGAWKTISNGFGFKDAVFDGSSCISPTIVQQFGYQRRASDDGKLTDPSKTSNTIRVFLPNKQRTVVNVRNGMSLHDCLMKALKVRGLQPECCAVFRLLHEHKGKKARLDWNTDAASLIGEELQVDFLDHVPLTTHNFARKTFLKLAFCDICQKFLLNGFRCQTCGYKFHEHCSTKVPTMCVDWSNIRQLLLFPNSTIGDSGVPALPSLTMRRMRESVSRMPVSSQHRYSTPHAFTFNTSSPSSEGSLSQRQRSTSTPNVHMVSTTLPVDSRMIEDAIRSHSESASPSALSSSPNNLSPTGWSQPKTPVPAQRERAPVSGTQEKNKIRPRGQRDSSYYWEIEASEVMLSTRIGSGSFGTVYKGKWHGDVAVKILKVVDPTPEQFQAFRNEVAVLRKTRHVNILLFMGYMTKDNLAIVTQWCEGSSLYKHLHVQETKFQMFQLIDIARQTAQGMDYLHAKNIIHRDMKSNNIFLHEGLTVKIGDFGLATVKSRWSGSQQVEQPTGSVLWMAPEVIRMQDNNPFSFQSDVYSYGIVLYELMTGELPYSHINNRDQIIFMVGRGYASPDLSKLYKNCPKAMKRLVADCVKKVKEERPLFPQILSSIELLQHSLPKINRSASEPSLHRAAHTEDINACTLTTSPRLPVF
Outline: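 KINOMEscan competition binding. Binding reactions run at rt for 1 h. Kinase not bound to compound is captured on an immobilized affinity ligand and quantified by qPCR.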

[14] = Oral bioavailability in Cynomolgus monkey at 10 mg/kg; assay type: ADME, organism-based, Macaca fascicularis; details: in vivo
Outline: (§6)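 Male non-naive cynomolgus monkeys (2.6–3.4 kg) and beagle dogs (10.3–11.9 kg), n = 3 each, were dosed in a crossover design with a ≥7-day washout. Doses were 10 mg/kg by nasogastric gavage and 1 mg/kg as a saphenous iv bolus, both free base in 22% HPβCD. Animals were fasted overnight until about 4 h post dose. Femoral plasma was sampled from predose to 24 h and analyzed by LC-MS/MS. Parameters came from noncompartmental analysis; mean ± SD reported.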

[15] = target: Cytochrome P450 2D6 (Homo sapiens, UniProt P10635); experiment: Inhibition of human CYP2D6; assay type: ADME
Cytochrome P450 2D6, sequence (P10635 whole entry, canonical isoform): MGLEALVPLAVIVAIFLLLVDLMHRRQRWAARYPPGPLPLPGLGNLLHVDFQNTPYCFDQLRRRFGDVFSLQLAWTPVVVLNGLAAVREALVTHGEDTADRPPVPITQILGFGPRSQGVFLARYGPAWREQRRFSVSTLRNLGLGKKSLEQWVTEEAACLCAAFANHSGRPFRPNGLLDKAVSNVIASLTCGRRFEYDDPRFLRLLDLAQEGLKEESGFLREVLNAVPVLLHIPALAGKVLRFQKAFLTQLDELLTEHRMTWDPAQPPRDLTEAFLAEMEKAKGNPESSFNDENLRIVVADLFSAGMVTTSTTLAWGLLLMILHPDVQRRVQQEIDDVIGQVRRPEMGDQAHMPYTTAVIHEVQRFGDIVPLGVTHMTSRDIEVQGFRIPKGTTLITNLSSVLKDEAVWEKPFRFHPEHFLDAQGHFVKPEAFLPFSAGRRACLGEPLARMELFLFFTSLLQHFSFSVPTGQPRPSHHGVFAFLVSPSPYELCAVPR
Outline: (§7)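 Pooled human liver microsomes (0.25 mg/mL) with NADPH (1 mM) and five pooled probe substrates (testosterone, diclofenac, dextromethorphan, mephenytoin, phenacetin). Test compound ran at eight concentrations, 0.31−40 μM, 20 min at 37 °C, with pooled control inhibitors in parallel. Isoform-specific metabolites were measured by LC-MS/MS.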

[16] = test system: HCT-116; experiment: Cytotoxicity against human HCT116 cells expressing wild type BRAF after 72 hrs by cell titer blue assay; assay type: functional, cell-based; details: HCT-116, 72 h; outline: as §3
[17] = target: Hepatocyte growth factor receptor (Homo sapiens, UniProt P08581); experiment: Inhibition of cMET in human HEK293 cells after 1 hr by competition binding assay; assay type: cell-based
Hepatocyte growth factor receptor, sequence (P08581 whole entry): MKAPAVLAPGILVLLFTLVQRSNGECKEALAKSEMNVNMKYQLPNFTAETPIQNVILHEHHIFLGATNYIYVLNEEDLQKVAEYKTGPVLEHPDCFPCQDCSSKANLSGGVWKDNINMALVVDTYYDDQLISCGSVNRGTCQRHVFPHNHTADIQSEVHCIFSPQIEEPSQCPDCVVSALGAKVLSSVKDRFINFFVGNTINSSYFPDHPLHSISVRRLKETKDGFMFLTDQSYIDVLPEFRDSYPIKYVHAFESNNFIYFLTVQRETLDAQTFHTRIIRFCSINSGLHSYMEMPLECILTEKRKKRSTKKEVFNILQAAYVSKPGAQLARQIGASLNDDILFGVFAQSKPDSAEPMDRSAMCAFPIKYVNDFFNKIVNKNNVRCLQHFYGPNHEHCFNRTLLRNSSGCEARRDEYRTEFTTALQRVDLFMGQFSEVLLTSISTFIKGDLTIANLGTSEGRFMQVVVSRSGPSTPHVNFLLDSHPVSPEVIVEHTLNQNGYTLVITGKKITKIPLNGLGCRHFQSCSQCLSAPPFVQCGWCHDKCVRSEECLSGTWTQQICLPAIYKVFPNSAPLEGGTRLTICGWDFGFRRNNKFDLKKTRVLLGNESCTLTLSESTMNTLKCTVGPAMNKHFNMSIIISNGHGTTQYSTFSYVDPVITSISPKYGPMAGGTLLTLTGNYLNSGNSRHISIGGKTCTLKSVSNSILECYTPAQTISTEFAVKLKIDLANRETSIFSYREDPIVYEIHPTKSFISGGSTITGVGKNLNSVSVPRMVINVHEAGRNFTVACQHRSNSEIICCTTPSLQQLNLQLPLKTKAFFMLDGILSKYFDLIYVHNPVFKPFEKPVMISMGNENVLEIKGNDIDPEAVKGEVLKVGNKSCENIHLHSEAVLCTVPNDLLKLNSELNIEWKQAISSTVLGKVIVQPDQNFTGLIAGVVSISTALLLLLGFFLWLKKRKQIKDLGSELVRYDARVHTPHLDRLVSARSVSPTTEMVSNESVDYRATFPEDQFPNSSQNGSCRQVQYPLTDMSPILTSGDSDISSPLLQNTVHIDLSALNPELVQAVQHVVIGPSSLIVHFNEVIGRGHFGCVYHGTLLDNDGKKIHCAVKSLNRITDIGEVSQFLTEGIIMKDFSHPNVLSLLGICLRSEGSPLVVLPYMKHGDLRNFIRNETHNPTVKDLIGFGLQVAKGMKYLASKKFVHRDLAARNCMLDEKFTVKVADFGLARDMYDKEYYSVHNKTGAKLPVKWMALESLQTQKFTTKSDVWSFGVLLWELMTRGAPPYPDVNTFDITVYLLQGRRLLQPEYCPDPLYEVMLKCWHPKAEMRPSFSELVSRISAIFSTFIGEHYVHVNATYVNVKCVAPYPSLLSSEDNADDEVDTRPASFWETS
Outline: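 KINOMEscan competition binding. Binding reactions ran at rt for 1 h. Unbound kinase was captured on an immobilized affinity ligand and quantified by qPCR. Each kinase was tested individually.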

[18] = Tmax in Cynomolgus monkey at 10 mg/kg, po; assay type: ADME, organism-based, Macaca fascicularis; set-up: dose 10 mg/kg, route oral; details: in vivo; outline: as §6
[19] = target: Phosphatidylinositol 4,5-bisphosphate 3-kinase catalytic subunit beta isoform (Homo sapiens, UniProt P42338); experiment: Inhibition of PIK3-CB in human HEK293 cells after 1 hr by competition binding assay; assay type: cell-based
Phosphatidylinositol 4,5-bisphosphate 3-kinase catalytic subunit beta isoform, sequence (P42338 whole entry, canonical isoform): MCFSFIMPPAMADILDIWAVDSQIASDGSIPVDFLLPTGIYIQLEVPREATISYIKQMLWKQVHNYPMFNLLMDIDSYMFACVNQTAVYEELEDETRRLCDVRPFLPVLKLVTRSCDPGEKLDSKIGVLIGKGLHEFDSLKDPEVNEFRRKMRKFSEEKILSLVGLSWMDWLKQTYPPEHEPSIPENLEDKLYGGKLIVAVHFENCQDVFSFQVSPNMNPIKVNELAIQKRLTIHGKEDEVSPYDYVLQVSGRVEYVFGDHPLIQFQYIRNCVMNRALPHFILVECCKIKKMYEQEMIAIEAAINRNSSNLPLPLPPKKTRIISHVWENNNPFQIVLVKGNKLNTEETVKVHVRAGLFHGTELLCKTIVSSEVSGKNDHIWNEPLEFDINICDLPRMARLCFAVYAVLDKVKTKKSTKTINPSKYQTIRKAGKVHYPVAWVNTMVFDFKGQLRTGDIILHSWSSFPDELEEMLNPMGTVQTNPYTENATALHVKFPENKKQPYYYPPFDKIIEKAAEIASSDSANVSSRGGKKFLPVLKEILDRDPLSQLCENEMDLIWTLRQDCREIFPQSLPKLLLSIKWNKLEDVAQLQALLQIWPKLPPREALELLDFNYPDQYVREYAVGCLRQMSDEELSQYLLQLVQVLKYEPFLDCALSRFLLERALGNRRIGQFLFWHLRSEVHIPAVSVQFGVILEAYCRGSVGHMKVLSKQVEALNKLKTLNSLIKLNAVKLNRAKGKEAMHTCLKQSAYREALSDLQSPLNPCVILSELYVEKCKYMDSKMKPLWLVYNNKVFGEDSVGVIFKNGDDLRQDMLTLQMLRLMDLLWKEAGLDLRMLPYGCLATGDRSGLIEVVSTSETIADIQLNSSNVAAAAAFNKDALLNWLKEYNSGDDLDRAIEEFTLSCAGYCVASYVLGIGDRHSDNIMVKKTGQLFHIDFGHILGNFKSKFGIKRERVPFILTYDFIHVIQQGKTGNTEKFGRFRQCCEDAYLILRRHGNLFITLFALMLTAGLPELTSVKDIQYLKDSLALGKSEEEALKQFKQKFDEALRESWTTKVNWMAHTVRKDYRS
Outline: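 Unbound kinase was captured on immobilized affinity ligand and quantified by qPCR. Kd came from eleven serial 3-fold dilutions, as the mean of duplicates.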

[20] = test system: COLO 205; experiment: Antitumor activity against human COLO205 cells xenografted in athymic nude mouse at 100 mg/kg, po bid for 14 days; assay type: functional, organism-based; set-up: dose 100 mg/kg
Outline: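 Athymic nude mice carried subcutaneous flank Colo-205 xenografts (1 × 10^6 cells), randomized at 150−200 mm3 (n = 10/group). Oral dosing BID for 14 days in 22% HPβCD against vehicle controls. Caliper volumes W2(L/2) taken three times weekly. Partial regression: volume fell in ≥3 successive measurements to below the starting volume while the tumor stayed palpable.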

[21] = Volume of distribution in beagle dog at 1 mg/kg, iv and 10 mg/kg, po; assay type: ADME, organism-based, Canis lupus familiaris; details: in vivo; outline: as §6
[22] = Cmax in Sprague-Dawley rat at 10 mg/kg, po; assay type: ADME, organism-based; set-up: dose 10 mg/kg, route oral; details: in vivo; outline: as §4
[23] = AUC (infinity) in Cynomolgus monkey at 10 mg/kg, po; assay type: ADME, organism-based, Macaca fascicularis; set-up: dose 10 mg/kg, route oral, time infinity; details: plasma; outline: as §4
[24] = target: Cytochrome P450 2C19 (Homo sapiens, UniProt P33261); experiment: Inhibition of human CYP2C19; assay type: ADME; outline: as §7
Cytochrome P450 2C19, sequence (P33261 whole entry): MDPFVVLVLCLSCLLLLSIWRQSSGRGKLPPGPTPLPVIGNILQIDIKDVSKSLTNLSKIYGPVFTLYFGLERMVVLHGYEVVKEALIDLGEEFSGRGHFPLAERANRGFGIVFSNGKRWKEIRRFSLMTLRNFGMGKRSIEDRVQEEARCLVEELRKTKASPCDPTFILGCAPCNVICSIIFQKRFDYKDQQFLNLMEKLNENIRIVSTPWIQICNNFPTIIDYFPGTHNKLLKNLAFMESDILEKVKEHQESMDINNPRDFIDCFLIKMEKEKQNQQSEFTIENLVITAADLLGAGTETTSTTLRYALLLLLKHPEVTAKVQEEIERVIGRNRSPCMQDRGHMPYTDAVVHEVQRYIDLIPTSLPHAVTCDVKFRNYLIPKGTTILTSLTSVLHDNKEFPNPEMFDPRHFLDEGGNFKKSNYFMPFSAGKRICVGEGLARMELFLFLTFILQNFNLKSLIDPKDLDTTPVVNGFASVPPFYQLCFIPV

[25] = Half life in mouse liver microsomes; assay type: ADME, Microsome; outline: as §5

Work on `COc1cc2ncnc(Oc3cccc(NC(=O)Nc4cc(C(C)(C)C(F)(F)F)on4)c3)c2cc1OC` [CEP-32496] yielded a Vd [1] of 1.6 L/kg, a Tmax [2] of 2 h and a bioavailability [3] of 94%. The Activity [4] was “Non-toxic”, the IC50 [5] was 82 nM and the EC50 [6] was 6260 nM. For the same molecule, the Activity [7] was “Non-toxic”, the inhibition in vivo at 30 mg/kg [8] was 50% and the clearance [9] was 3.4 mL/min/kg. For the same molecule, the Activity [10] was “Non-toxic”, the half-life [11] was 4.9 h and the CLH [12] was under 23 µL/min/mg. For the same molecule, the Kd [13] was 39 nM, the bioavailability [14] was 100% and the IC50 [15] was over 10000 nM. For the same molecule, the EC50 [16] was 669 nM, the Kd [17] was 513 nM and the Tmax [18] was 4 h. For the same molecule, the Kd [19] was over 10000 nM, the Activity [20] was “Active” and the Vd [21] was 4.5 L/kg. It also gave a Cmax [22] of 6.5 µM, an AUC(0-inf) [23] of 92.2 µM·h and an IC50 [24] of 3400 nM. The half-life [25] was over 1 h.
